Test results published in ChEMBL document CHEMBL4265907, “Design, synthesis and pharmacological evaluation of N4,N6-disubstituted pyrimidine-4,6-diamine derivatives as potent EGFR inhibitors in non-small cell lung cancer” (Eur J Med Chem, 2018).
Calls of active or inactive are those of the source. The rule behind the calls is not given here.

Legend:
NCI-H1975 [1] = assay: Cell cycle arrest in human NCI-H1975 cells assessed as accumulation at G2/M phase at 100 to 500 nM after 24 hrs by propidium iodide staining based flow cytometry; type: functional
How it was run: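 NCI-H1975 cells (2×10^5) seeded in 6-well plates overnight, then treated 24 h at 50, 100, 250 or 500 nM; 1‰ DMSO medium as control. Cells harvested, washed in cold PBS, fixed in 70% cold ethanol at −20 °C overnight, stained with PI/RNase buffer and analysed by flow cytometry. n=3.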

A-431 [2] = assay: Induction of apoptosis in human A431 cells assessed as viable cells at 500 nM after 48 hrs by Annexin V-FITC/PI staining based flow cytometry (reference value: 90.3%); type: functional; details: A-431, 48 h, read-out: Activity
[3] = target: T1, Epidermal growth factor receptor (Homo sapiens, UniProt P00533); assay: Inhibition of EGFR in human H3255 cells assessed as decrease in EGF-induced AKT phosphorylation by Western blot method; type: cell-based
T1 sequence (P00533 whole entry): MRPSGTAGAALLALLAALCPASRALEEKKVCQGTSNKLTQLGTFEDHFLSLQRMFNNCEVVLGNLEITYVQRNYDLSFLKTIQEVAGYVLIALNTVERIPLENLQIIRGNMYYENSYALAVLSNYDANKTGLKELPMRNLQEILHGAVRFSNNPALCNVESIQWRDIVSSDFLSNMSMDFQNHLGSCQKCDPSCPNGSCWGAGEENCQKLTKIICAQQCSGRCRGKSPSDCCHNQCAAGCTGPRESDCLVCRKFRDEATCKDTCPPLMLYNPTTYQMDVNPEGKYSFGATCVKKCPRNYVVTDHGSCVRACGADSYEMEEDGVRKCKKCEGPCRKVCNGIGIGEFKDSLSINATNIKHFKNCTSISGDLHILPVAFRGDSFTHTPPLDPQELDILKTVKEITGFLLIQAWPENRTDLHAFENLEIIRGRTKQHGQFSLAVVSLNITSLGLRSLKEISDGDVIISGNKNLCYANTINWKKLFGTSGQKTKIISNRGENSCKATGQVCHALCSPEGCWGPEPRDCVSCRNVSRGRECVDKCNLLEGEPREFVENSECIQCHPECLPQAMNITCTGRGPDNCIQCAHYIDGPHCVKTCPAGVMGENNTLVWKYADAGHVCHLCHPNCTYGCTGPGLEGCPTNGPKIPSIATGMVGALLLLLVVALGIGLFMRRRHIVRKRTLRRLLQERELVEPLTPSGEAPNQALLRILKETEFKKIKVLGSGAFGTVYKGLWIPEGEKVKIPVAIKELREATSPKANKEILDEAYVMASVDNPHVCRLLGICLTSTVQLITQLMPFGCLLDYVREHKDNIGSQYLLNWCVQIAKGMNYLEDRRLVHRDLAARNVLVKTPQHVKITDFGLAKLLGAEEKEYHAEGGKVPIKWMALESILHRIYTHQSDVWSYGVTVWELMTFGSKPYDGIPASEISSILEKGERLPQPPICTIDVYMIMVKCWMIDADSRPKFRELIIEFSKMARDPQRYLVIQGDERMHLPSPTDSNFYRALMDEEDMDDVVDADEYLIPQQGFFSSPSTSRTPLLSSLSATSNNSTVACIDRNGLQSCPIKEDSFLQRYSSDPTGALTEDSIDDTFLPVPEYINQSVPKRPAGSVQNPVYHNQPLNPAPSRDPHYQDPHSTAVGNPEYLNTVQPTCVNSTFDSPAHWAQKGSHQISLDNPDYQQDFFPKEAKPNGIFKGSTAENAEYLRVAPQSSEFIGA
How it was run: (§1)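 Cell lysates prepared in protein lysis buffer and cleared at 12,000 g for 10 min at 4 °C. 50 μg protein per lane was run on a gel, transferred to PVDF and immunoblotted, with GAPDH as the loading control.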

NCI-H1975 [4] = assay: Induction of apoptosis in human NCI-H1975 cells assessed as early apoptotic cells at 250 nM after 48 hrs by Annexin V-FITC/PI staining based flow cytometry (reference value: 2.07%); type: functional
NCI-H1975 [5] = assay: Induction of apoptosis in human NCI-H1975 cells assessed as viable cells at 250 nM after 48 hrs by Annexin V-FITC/PI staining based flow cytometry (reference value: 93.7%); type: functional; details: NCI-H1975, 48 h, read-out: Activity
A-431 [6] = assay: Induction of apoptosis in human A431 cells assessed as early apoptotic cells after 48 hrs by Annexin V-FITC/PI staining based flow cytometry; type: functional, cell-based
HCC827 [7] = assay: Induction of apoptosis in human HCC827 cells assessed as early apoptotic cells at 1000 nM after 48 hrs by Annexin V-FITC/PI staining based flow cytometry (reference value: 2.83%); type: functional
Mus musculus [8] = assay: In vivo inhibition of ERK1/2 phosphorylation in tumor of BALB/C nude mouse xenografted with human PC9 cells at 15 to 30 mg/kg, ip qd administered for 19 days by immunoblot method; type: functional, organism-based
NCI-H3255 [9] = assay: Induction of apoptosis in human H3255 cells assessed as early apoptotic cells at 250 nM after 48 hrs by Annexin V-FITC/PI staining based flow cytometry (reference value: 3.22%); type: functional
[10] = Half life in Sprague-Dawley rat at 30 mg/kg, po by UPLC-MS/MS analysis; type: ADME, organism-based; details: in vivo
How it was run: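 Four female and four male Sprague-Dawley rats, 200-220 g, fasted 12 h, then given a single oral dose of 30 mg/kg as a 0.5% CMC-Na suspension. Blood sampled at 0.083, 0.25, 0.5, 1, 2, 4, 8 and 24 h, plasma separated by centrifugation at 4000 r/min for 10 min, and analysed by UPLC–MS/MS. Parameters reported as mean ± SD, n=6.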

[11] = target: T1, Epidermal growth factor receptor; assay: Inhibition of EGFR in human H1975 cells assessed as decrease in EGF-induced AKT phosphorylation by Western blot method; type: cell-based; how it was run: as §1
NCI-H3255 [12] = assay: Induction of apoptosis in human H3255 cells assessed as late apoptotic cells at 500 nM after 48 hrs by Annexin V-FITC/PI staining based flow cytometry (reference value: 1.77%); type: functional
NCI-H1975 [13] = assay: Induction of apoptosis in human NCI-H1975 cells assessed as necrotic cells at 1000 nM after 48 hrs by Annexin V-FITC/PI staining based flow cytometry (reference value: 2.31%); type: functional
NCI-H1975 [14] = assay: Induction of apoptosis in human NCI-H1975 cells assessed as necrotic cells at 500 nM after 48 hrs by Annexin V-FITC/PI staining based flow cytometry (reference value: 2.31%); type: functional
[15] = target: T1, Epidermal growth factor receptor; assay: Inhibition of EGFR in human H3255 cells assessed as decrease in EGF-induced ERK1/2 phosphorylation by Western blot method; type: cell-based; how it was run: as §1
HCC827 [16] = assay: Induction of apoptosis in human HCC827 cells assessed as necrotic cells at 250 nM after 48 hrs by Annexin V-FITC/PI staining based flow cytometry (reference value: 1.41%); type: functional
NCI-H3255 [17] = assay: Induction of apoptosis in human H3255 cells assessed as late apoptotic cells at 250 nM after 48 hrs by Annexin V-FITC/PI staining based flow cytometry (reference value: 1.77%); type: functional
HCC827 [18] = assay: Induction of apoptosis in human HCC827 cells assessed as early apoptotic cells at 500 nM after 48 hrs by Annexin V-FITC/PI staining based flow cytometry (reference value: 2.83%); type: functional
A-431 [19] = assay: Induction of apoptosis in human A431 cells assessed as late apoptotic cells at 250 nM after 48 hrs by Annexin V-FITC/PI staining based flow cytometry (reference value: 2.11%); type: functional
NCI-H3255 [20] = assay: Induction of apoptosis in human H3255 cells assessed as viable cells after 48 hrs by Annexin V-FITC/PI staining based flow cytometry; type: functional, cell-based
A-431 [21] = assay: Induction of apoptosis in human A431 cells assessed as early apoptotic cells at 500 nM after 48 hrs by Annexin V-FITC/PI staining based flow cytometry (reference value: 3.40%); type: functional
HCC827 [22] = assay: Induction of apoptosis in human HCC827 cells assessed as late apoptotic cells at 250 nM after 48 hrs by Annexin V-FITC/PI staining based flow cytometry (reference value: 1.15%); type: functional
NCI-H3255 [23] = assay: Induction of apoptosis in human H3255 cells assessed as viable cells at 1000 nM after 48 hrs by Annexin V-FITC/PI staining based flow cytometry (reference value: 87.9%); type: functional; details: NCI-H3255, 48 h, read-out: Activity
NCI-H1975 [24] = assay: Induction of apoptosis in human NCI-H1975 cells assessed as late apoptotic cells after 48 hrs by Annexin V-FITC/PI staining based flow cytometry; type: functional, cell-based
Mus musculus [25] = assay: In vivo inhibition of EGFR phosphorylation in tumor of BALB/C nude mouse xenografted with human PC9 cells at 15 to 30 mg/kg, ip qd administered for 19 days by immunoblot method; type: functional, organism-based
NCI-H1975 [26] = assay: Induction of apoptosis in human NCI-H1975 cells assessed as late apoptotic cells at 500 nM after 48 hrs by Annexin V-FITC/PI staining based flow cytometry (reference value: 1.91%); type: functional
A-431 [27] = assay: Induction of apoptosis in human A431 cells assessed as early apoptotic cells at 1000 nM after 48 hrs by Annexin V-FITC/PI staining based flow cytometry (reference value: 3.40%); type: functional
NCI-H1975 [28] = assay: Induction of apoptosis in human NCI-H1975 cells assessed as viable cells at 1000 nM after 48 hrs by Annexin V-FITC/PI staining based flow cytometry (reference value: 93.7%); type: functional; details: NCI-H1975, 48 h, read-out: Activity
HCC827 [29] = assay: Induction of apoptosis in human HCC827 cells assessed as early apoptotic cells at 250 nM after 48 hrs by Annexin V-FITC/PI staining based flow cytometry (reference value: 2.83%); type: functional

With `COc1cccc(Nc2cc(Nc3cc(OC)ccc3OC)ncn2)c1` the Activity (NCI-H1975 [1]) was “Active”, the viability at 0.5 µM (A-431 [2]) was 70.7% and the inhibition [3] was “Dose-dependent effect”. For the same compound, the Activity (NCI-H1975 [4]) was 22.6%, the viability at 0.25 µM (NCI-H1975 [5]) was 56.1% and the Activity (A-431 [6]) was “Dose-dependent effect”. The Activity (HCC827 [7]) was 19.6%, the inhibition (Mus musculus [8]) was “Active” and the Activity (NCI-H3255 [9]) was 13.3%. For the same compound, the half-life [10] was 4.17 h, the inhibition [11] was “Dose-dependent effect” and the Activity (NCI-H3255 [12]) was 5.35%. The Activity (NCI-H1975 [13]) was 7.56%, the Activity (NCI-H1975 [14]) was 6.93% and the inhibition [15] was “Dose-dependent effect”. For the same compound, the Activity (HCC827 [16]) was 12.4%, the Activity (NCI-H3255 [17]) was 3.24% and the Activity (HCC827 [18]) was 21.3%. For the same compound, the Activity (A-431 [19]) was 6.5%, the Activity (NCI-H3255 [20]) was “Dose-dependent effect” and the Activity (A-431 [21]) was 15.1%. For the same compound, the Activity (HCC827 [22]) was 10.2%, the viability at 1 µM (NCI-H3255 [23]) was 65.4% and the Activity (NCI-H1975 [24]) was “Dose-dependent effect”. The inhibition (Mus musculus [25]) was “Active”, the Activity (NCI-H1975 [26]) was 15.5% and the Activity (A-431 [27]) was 18.1%. It also gave a viability at 1 µM (NCI-H1975 [28]) of 46.4% and an Activity (HCC827 [29]) of 15.5%.
